Each block holds one molecule with its values, some of them ahead of it. Active and inactive are the calls of the source.
What was measured:
[1] = biological target: T1, Tyrosine-protein kinase JAK3 (Homo sapiens, UniProt P52333); assay: Inhibition of JAK3 in endogenous nucleic acid-stimulated human HaCaT cells assessed as reduction in CXCL10 expression at 100 nM measured after 24 hrs by ELISA
T1 sequence (P52333 whole entry): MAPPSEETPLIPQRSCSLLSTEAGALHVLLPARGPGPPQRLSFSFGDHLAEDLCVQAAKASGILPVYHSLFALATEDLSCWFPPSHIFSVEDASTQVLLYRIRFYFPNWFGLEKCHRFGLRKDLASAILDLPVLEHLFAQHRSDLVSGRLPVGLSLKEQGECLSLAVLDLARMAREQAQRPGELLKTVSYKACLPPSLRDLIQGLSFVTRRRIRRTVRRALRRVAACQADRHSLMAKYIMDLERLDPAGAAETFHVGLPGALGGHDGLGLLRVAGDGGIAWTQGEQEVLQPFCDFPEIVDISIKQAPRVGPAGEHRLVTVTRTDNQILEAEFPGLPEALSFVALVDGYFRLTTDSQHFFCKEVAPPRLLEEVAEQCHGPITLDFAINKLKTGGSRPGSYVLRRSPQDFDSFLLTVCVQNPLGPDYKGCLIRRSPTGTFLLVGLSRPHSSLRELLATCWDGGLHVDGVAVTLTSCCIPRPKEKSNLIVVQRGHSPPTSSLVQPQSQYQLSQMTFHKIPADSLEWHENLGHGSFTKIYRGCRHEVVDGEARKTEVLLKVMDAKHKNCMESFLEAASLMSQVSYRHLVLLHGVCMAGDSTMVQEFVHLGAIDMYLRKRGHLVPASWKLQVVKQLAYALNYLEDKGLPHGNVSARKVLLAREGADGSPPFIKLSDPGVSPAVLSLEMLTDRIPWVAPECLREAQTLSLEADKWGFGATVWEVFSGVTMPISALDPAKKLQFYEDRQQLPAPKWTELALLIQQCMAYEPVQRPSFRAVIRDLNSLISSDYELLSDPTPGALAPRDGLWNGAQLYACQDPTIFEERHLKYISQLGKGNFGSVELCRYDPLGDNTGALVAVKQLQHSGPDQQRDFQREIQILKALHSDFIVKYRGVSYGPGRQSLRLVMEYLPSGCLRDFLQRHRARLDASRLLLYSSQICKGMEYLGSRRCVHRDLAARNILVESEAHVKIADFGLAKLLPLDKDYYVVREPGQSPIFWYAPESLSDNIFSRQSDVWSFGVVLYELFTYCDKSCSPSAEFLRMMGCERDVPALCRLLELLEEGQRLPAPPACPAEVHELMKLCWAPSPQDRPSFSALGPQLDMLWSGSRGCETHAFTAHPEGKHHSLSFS

Mus musculus [2] = assay: Improvement in CLE-like skin lesions in 450 mJ/cm2 UV-irradiated lupus-prone TREX1-/- mouse model assessed as improvement in infiltrating dermal immune cells at 1 % administered topically for 7 days by H and E staining based histological analysis; format: functional, organism-based; details: time 7.0 day
Outline: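 Lesional skin from the topically treated or placebo-treated groups was processed for H&E and anti-CD45 immunohistology and viewed at ×400. Dermal infiltrate was graded as a CD45 inflammation score. Values are mean ± SEM and were compared by Mann-Whitney U test.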

Mus musculus [3] = assay: Improvement in CLE-like skin lesions in 450 mJ/cm2 UV-irradiated lupus-prone TREX1-/- mouse model assessed as reduction in CCL7 gene expression in lesional skin at 1 % administered topically for 7 days relative to control; format: functional, organism-based; details: time 7.0 day
Outline: (§1)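 Lesional skin from TREX1–/– mice given the topical JAK1 inhibitor or placebo underwent gene expression analysis for IFN-associated genes. Differential expression was defined as a change greater than twofold with p < 0.05 by Welch's t-test against placebo.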

Mus musculus [4] = assay: Improvement in CLE-like skin lesions in 450 mJ/cm2 UV-irradiated lupus-prone TREX1-/- mouse model assessed as reduction in IRF7 gene expression in lesional skin at 1 % administered topically for 7 days relative to control; format: functional, organism-based; details: time 7.0 day
Outline: as §1

[5] = biological target: Tyrosine-protein kinase JAK1 (Homo sapiens) (UniProt P23458); assay: Inhibition of JAK1 in endogenous nucleic acid-stimulated NHEK cells assessed as decrease in CXCL11 gene expression at 1 uM relative to control; format: cell-based
Outline: (§2)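 NHEK primary keratinocytes were stimulated with endogenous nucleic acids (eNA) and then treated with inhibitor at 1 μM final, 4 samples per condition. Gene expression was compared with untreated eNA-stimulated cells. Downregulation was defined as greater than twofold with p < 0.05 by Welch's t-test.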
Target sequence in this assay (P23458 whole entry): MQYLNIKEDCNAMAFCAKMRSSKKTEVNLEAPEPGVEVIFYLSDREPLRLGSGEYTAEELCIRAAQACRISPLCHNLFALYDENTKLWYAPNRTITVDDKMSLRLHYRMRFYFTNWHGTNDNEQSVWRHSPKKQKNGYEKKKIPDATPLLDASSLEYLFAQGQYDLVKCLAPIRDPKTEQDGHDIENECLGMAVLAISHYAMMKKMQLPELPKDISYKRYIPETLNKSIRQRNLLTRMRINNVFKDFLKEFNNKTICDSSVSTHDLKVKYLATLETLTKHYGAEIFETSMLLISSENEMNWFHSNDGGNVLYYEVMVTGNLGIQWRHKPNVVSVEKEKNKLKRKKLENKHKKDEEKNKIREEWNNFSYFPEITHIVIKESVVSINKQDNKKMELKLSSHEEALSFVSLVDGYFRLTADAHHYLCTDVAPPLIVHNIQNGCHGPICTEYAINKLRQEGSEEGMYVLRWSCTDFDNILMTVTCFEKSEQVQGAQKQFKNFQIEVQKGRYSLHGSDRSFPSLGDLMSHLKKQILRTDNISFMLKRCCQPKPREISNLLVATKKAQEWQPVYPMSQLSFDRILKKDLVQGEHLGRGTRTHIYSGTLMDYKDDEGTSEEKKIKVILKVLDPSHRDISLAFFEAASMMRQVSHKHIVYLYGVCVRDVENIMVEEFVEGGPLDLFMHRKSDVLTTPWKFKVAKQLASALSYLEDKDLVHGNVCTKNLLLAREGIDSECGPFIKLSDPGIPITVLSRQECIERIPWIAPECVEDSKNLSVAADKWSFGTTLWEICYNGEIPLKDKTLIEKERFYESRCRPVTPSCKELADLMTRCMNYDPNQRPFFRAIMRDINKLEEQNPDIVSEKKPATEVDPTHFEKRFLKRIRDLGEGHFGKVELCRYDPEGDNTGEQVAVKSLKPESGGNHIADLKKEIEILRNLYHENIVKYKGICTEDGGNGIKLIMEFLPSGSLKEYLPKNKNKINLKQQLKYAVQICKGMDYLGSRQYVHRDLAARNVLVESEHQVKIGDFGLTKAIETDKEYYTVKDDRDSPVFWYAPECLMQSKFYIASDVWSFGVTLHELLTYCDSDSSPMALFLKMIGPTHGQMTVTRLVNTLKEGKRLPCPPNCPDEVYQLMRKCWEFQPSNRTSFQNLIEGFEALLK

Mus musculus [6] = assay: Improvement in CLE-like skin lesions in 450 mJ/cm2 UV-irradiated lupus-prone TREX1-/- mouse model assessed as reduction in IFIT1 gene expression in lesional skin at 1 % administered topically for 7 days relative to control; format: functional, organism-based; details: time 7.0 day
Outline: as §1

Mus musculus [7] = assay: Improvement in CLE-like skin lesions in 450 mJ/cm2 UV-irradiated lupus-prone TREX1-/- mouse model assessed as reduction in CCL2 gene expression in lesional skin at 1 % administered topically for 7 days relative to control; format: functional, organism-based; details: time 7.0 day
Outline: as §1

[8] = biological target: Tyrosine-protein kinase JAK1 (Homo sapiens) (UniProt P23458); assay: Inhibition of JAK1 in endogenous nucleic acid-stimulated NHEK cells assessed as decrease in BlyS gene expression at 1 uM relative to control; format: cell-based
Outline: as §2
Target sequence in this assay (P23458 whole entry): as above

[9] = biological target: Tyrosine-protein kinase JAK1 (Homo sapiens) (UniProt P23458); assay: Inhibition of JAK1 in endogenous nucleic acid-stimulated NHEK cells assessed as decrease in Caspase 10 gene expression at 1 uM relative to control; format: cell-based
Outline: as §2
Target sequence in this assay (P23458 whole entry): as above

[10] = biological target: Tyrosine-protein kinase JAK1 (Homo sapiens) (UniProt P23458); assay: Inhibition of JAK1 in endogenous nucleic acid-stimulated NHEK cells assessed as decrease in CXCL10 gene expression at 1 uM relative to control; format: cell-based
Outline: as §2
Target sequence in this assay (P23458 whole entry): as above

Mus musculus [11] = assay: Improvement in CLE-like skin lesions in 450 mJ/cm2 UV-irradiated lupus-prone TREX1-/- mouse model assessed as reduction in CXCL9 gene expression in lesional skin at 1 % administered topically for 7 days relative to control; format: functional, organism-based; details: time 7.0 day
Outline: as §1

Mus musculus [12] = assay: Improvement in CLE-like skin lesions in 450 mJ/cm2 UV-irradiated lupus-prone TREX1-/- mouse model assessed as improvement in epidermal thickness at 1 % administered topically for 7 days by H and E staining based histological analysis; format: functional, organism-based; details: time 7.0 day
Mus musculus [13] = assay: Improvement in CLE-like skin lesions in 450 mJ/cm2 UV-irradiated lupus-prone TREX1-/- mouse model assessed as reduction in IFITM3 gene expression in lesional skin at 1 % administered topically for 7 days relative to control; format: functional, organism-based; details: time 7.0 day
Outline: as §1

Mus musculus [14] = assay: Improvement in CLE-like skin lesions in 450 mJ/cm2 UV-irradiated lupus-prone TREX1-/- mouse model assessed as reduction in induration at 1 % administered topically for 7 days measured on day 4 and 7 post-dose; format: functional, organism-based; details: time 7.0 day
Outline: (§3)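 Topical treatment or placebo was given for 7 days, with n = 4 mice per group. Lesions were photographed daily and mice weighed every 2 days. Erythema, induration, scaling and lesion size were scored with the mouse-adapted revised CLASI (Mouse RCLASI) and reported as mean ± SEM.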

Mus musculus [15] = assay: Improvement in CLE-like skin lesions in 450 mJ/cm2 UV-irradiated lupus-prone TREX1-/- mouse model assessed as reduction in CCL9 gene expression in lesional skin at 1 % administered topically for 7 days relative to control; format: functional, organism-based; details: time 7.0 day
Outline: as §1

Mus musculus [16] = assay: Improvement in CLE-like skin lesions in 450 mJ/cm2 UV-irradiated lupus-prone TREX1-/- mouse model assessed as reduction in IRF9 gene expression in lesional skin at 1 % administered topically for 7 days relative to control; format: functional, organism-based; details: time 7.0 day
Outline: as §1

Mus musculus [17] = assay: Improvement in CLE-like skin lesions in 450 mJ/cm2 UV-irradiated lupus-prone TREX1-/- mouse model assessed as reduction in IRF1 gene expression in lesional skin at 1 % administered topically for 7 days relative to control; format: functional, organism-based; details: time 7.0 day
Outline: as §1

[18] = biological target: Tyrosine-protein kinase JAK1 (Homo sapiens) (UniProt P23458); assay: Inhibition of JAK1 in endogenous nucleic acid-stimulated NHEK cells assessed as decrease in AIM2 gene expression at 1 uM relative to control; format: cell-based
Outline: as §2
Target sequence in this assay (P23458 whole entry): as above

Mus musculus [19] = assay: Improvement in CLE-like skin lesions in 450 mJ/cm2 UV-irradiated lupus-prone TREX1-/- mouse model assessed as reduction in scaling at 1 % administered topically for 7 days measured on day 4 and 7 post-dose; format: functional, organism-based; details: time 7.0 day
Outline: as §3

[20] = biological target: Tyrosine-protein kinase JAK1 (Homo sapiens) (UniProt P23458); assay: Inhibition of JAK1 in endogenous nucleic acid-stimulated human HaCaT cells assessed as reduction in CXCL10 expression at 1 uM measured after 24 hrs by ELISA
Target sequence in this assay (P23458 whole entry, looked up): as the sequence (P23458 whole entry) above

Mus musculus [21] = assay: Improvement in CLE-like skin lesions in 450 mJ/cm2 UV-irradiated lupus-prone TREX1-/- mouse model assessed as reduction in CXCL10 gene expression in lesional skin at 1 % administered topically for 7 days relative to control; format: functional, organism-based; details: time 7.0 day
Outline: as §1

Mus musculus [22] = assay: Improvement in CLE-like skin lesions in 450 mJ/cm2 UV-irradiated lupus-prone TREX1-/- mouse model assessed as reduction in CCL5 gene expression in lesional skin at 1 % administered topically for 7 days relative to control; format: functional, organism-based; details: time 7.0 day
Outline: as §1

Mus musculus [23] = assay: Improvement in CLE-like skin lesions in 450 mJ/cm2 UV-irradiated lupus-prone TREX1-/- mouse model assessed as reduction in lession size at 1 % administered topically for 7 days measured on day 4 and 7 post-dose; format: functional, organism-based; details: time 7.0 day
Outline: as §3

[24] = biological target: Tyrosine-protein kinase JAK1 (Homo sapiens) (UniProt P23458); assay: Inhibition of JAK1 in endogenous nucleic acid-stimulated NHEK cells assessed as decrease in TRAIL gene expression at 1 uM relative to control; format: cell-based
Outline: as §2
Target sequence in this assay (P23458 whole entry): as above

[25] = biological target: Tyrosine-protein kinase JAK1 (Homo sapiens) (UniProt P23458); assay: Inhibition of JAK1 in endogenous nucleic acid-stimulated NHEK cells assessed as decrease in TREX1 gene expression at 1 uM relative to control; format: cell-based
Outline: as §2

Mus musculus [26] = assay: Improvement in CLE-like skin lesions in 450 mJ/cm2 UV-irradiated lupus-prone TREX1-/- mouse model assessed as reduction in erythema at 1 % administered topically for 7 days measured on day 4 and 7 post-dose; format: functional, organism-based; details: time 7.0 day
Outline: as §3

inhibition (INH) [1]: Not Active
SMILES: CN(C)C(=O)/C(C#N)=C/c1ccc(-c2nc3cnc4[nH]ccc4c3n2C2CCCCC2)o1

fold change (FC) [5]: > 2 | fold change (FC) [8]: > 2 | fold change (FC) [9]: > 2 | fold change (FC) [10]: > 2 | fold change (FC) [18]: > 2 | inhibition (INH) [20]: Active | fold change (FC) [24]: > 2 | fold change (FC) [25]: > 2
SMILES: N#CCC1(n2cc(-c3ncnc4[nH]ccc34)cn2)CN(C2CCN(C(=O)c3ccnc(C(F)(F)F)c3F)CC2)C1 [ITACITINIB]
Activity (Mus musculus [2]): Active | Activity (Mus musculus [3]): Active | Activity (Mus musculus [4]): Active | Activity (Mus musculus [6]): Active | Activity (Mus musculus [7]): Active | Activity (Mus musculus [11]): Active | Activity (Mus musculus [12]): Active | Activity (Mus musculus [13]): Active | Activity (Mus musculus [14]): Active | Activity (Mus musculus [15]): Active | Activity (Mus musculus [16]): Active | Activity (Mus musculus [17]): Active | Activity (Mus musculus [19]): Active | Activity (Mus musculus [21]): Active | Activity (Mus musculus [22]): Active | Activity (Mus musculus [23]): Active | Activity (Mus musculus [26]): Active

Reference: ChEMBL document CHEMBL5712914, “Selective Janus Kinase 1 Inhibition Is a Promising Therapeutic Approach for Lupus Erythematosus Skin Lesions” (Front Immunol, 2020)
